{
  "source": "paper PMC2587418",
  "about": "(Journal of medicinal chemistry, 2008)",
  "key": {"[1]": {"assay_type": "in vivo, rat", "conditions": "pretreated with 3 (10 mg/kg i.v.)", "in_short": "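Adult male Sprague-Dawley rats (225–250 g) were pretreated by tail vein with a selective CB1 inverse agonist (10 mg/kg, i.v.) or its vehicle. After 15 min they received the test compound (30 μg/kg, i.v.) and were killed by cervical dislocation at 0.25, 0.5, 1, 2, 4 or 8 h, three rats per time point. Frontal cortex was weighed, homogenised in four volumes MeCN with 0.1% HCO2H, and quantified by LC-MS.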"}, "human CB1 receptors": {"target": "human CB1 receptors (Homo sapiens, UniProt P21554)", "sequence (P21554 whole entry)": "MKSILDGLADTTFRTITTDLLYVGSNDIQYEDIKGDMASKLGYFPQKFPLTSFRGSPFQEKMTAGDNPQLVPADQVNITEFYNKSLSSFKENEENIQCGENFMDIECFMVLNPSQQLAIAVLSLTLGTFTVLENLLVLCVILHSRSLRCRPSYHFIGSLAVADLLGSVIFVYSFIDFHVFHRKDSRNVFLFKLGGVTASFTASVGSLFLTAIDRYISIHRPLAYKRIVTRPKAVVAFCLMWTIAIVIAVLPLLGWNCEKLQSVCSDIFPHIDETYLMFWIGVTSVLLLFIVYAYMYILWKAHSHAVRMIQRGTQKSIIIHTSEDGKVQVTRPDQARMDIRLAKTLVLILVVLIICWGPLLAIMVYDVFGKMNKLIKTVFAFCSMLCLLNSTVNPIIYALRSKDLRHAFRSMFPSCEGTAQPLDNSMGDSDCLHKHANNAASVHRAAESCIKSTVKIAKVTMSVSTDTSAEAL", "test": "CB1 GTPγ35S potency assay", "assay_type": "biochemical", "conditions": "ratio of CB2 Kb to CB1 Kb; fold"}, "[2]": {"conditions": "monkey; within 10-20 min after injection; cited from earlier work"}},
  "note": "Like-named read-outs stand apart in the source and are kept apart here.",
  "data": [
    {"smiles": "C[C@@H](N[C@@H]1C[C@H](c2cccc(OCF)c2)N(c2ccc(C(F)(F)F)cc2)C1=O)c1ccccc1", "note": "[Ligand 20, (3R,5R)-5-(3-Fluoromethoxy-phenyl)-3-((R)-1-phenyl-ethylamino)-1-(4-trifluoromethyl-phenyl)-pyrrolidin-2-one]", "values": [
      {"measurement": "Ligand quantifiability in frontal cerebral cortex", "setting": "[1]; at 4 h after injection", "value": "not quantifiable"},
      {"measurement": "CB1 versus CB2 selectivity", "setting": "human CB1 receptors", "value": "3,580"}
    ]},
    {"smiles": "COc1cccc([C@H]2C[C@@H](N[C@H](C)c3ccc(F)cc3)C(=O)N2c2ccc(C(F)(F)F)cc2)c1", "note": "[Ligand 16, (3R,5R)-3-[(R)-1-(4-Fluoro-phenyl)-ethylamino]-5-(3-methoxy-phenyl)-1-(4-trifluoromethyl-phenyl)-pyrrolidin-2-one]", "values": [
      {"measurement": "CB1 versus CB2 selectivity", "setting": "human CB1 receptors", "value": "2,160"}
    ]},
    {"smiles": "C[C@@H](N[C@@H]1C[C@H](c2cccc(OCCF)c2)N(c2ccc(C(F)(F)F)cc2)C1=O)c1ccccc1", "note": "[Ligand 22, (3R,5R)-5-[3-(2-Fluoro-ethoxy)-phenyl]-3-((R)-1-phenyl-ethylamino)-1-(4-trifluoromethyl-phenyl)-pyrrolidin-2-one]", "values": [
      {"measurement": "Ligand quantifiability in frontal cerebral cortex", "setting": "[1]; at 2 h after injection", "value": "could not be quantified"},
      {"measurement": "CB1 versus CB2 selectivity", "setting": "human CB1 receptors", "value": ">19,500"}
    ]},
    {"smiles": "COc1cccc([C@H]2C[C@@H](N[C@H](C)c3ccccc3)C(=O)N2c2ccc(C(F)(F)F)cc2)c1", "note": "[Ligand 8, (3R,5R)-5-(3-Methoxy-phenyl)-3-((R)-1-phenyl-ethylamino)-1-(4-trifluoromethyl-phenyl)-pyrrolidin-2-one]", "values": [
      {"measurement": "Ligand quantifiability in frontal cerebral cortex", "setting": "[1]; at 4 h after injection", "value": "not quantifiable"}
    ]},
    {"smiles": "C[C@@H](N[C@@H]1C[C@H](c2cccc(O[11CH3])c2)N(c2ccc(C(F)(F)F)cc2)C1=O)c1ccccc1", "note": "[[^11C]8, [methyl-^11C](3R,5R)-5-(3-methoxy-phenyl)-3-((R)-1-phenyl-ethylamino)-1-(4-trifluoromethyl-phenyl)-pyrrolidin-2-one]", "values": [
      {"measurement": "Brain standardized uptake value", "setting": "[2]", "value": "~600", "unit": "% SUV"}
    ]}
  ]
}
